Experiment [1] concerns the target T1, Mitogen-activated protein kinase 12 (Homo sapiens) (UniProt P53778).
T1 sequence (whole entry): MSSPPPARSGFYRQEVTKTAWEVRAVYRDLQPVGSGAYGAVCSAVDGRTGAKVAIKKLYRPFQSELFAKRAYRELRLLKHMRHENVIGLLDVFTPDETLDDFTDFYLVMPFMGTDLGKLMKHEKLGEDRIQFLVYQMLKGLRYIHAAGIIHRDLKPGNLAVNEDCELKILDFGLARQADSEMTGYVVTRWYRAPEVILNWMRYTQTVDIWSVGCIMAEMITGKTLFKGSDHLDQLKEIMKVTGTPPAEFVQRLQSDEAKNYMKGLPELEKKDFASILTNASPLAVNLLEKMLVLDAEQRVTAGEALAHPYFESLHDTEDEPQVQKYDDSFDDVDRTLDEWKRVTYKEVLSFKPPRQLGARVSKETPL
As to the kind of experiment: Inhibition of p38-gamma assessed as residual enzyme activity at 10 uM relative to untreated control. A digest of the protocol: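 p38γ and p38δ MAPK run at 5 µM [γ-33P]ATP, and p38α at 50 µM, each with 10 mM Mg acetate. Buffer 50 mM Tris/HCl pH 7.5, 0.1 mM EGTA, 0.1% 2-mercaptoethanol. 10 µM compound, 30 min at 21 °C. P81 filter capture. Residual activity relative to control, duplicates.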

For experiment [2], the target named is Protein kinase C zeta type (Homo sapiens) (UniProt Q05513). As to the kind of experiment: Inhibition of PKCzeta assessed as residual enzyme activity at 10 uM relative to untreated control.
The target of experiment [3] is Serine/threonine-protein kinase PAK 6 (Homo sapiens) (UniProt Q9NQU5). As to the kind of experiment: Inhibition of PAK6 assessed as residual enzyme activity at 10 uM relative to untreated control. A digest of the protocol: (§1)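 Kinases of human origin, except CK1δ, which is rat. Run in 50 mM Tris/HCl pH 7.5, 0.1 mM EGTA, 0.1% 2-mercaptoethanol and 10 mM Mg acetate, with [γ-33P]ATP at 20 µM, 30 min at 21 °C. Acid-stopped and captured on P81 filters. Compound tested at 10 µM; residual % of uninhibited control, duplicate determinations.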

The target in experiment [4] is Mitogen-activated protein kinase 3 (Homo sapiens) (UniProt P27361). As to the kind of experiment: Inhibition of ERK1 assessed as residual enzyme activity at 10 uM relative to untreated control. A digest of the protocol:
(§2)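 Radiometric filter-binding assay at 21 °C for 30 min. Mix: 50 mM Tris/HCl pH 7.5, 0.1 mM EGTA, 0.1% 2-mercaptoethanol, 10 mM Mg acetate and [γ-33P]ATP (800 cpm/pmol) at 5 µM. Stopped with orthophosphoric acid and spotted on P81. Compound at 10 µM; activity given as % remaining versus no-inhibitor control, duplicates. Kinases human full-length unless noted.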

Experiment [5] is described as follows: Inhibition of CK2 assessed as residual enzyme activity at 10 uM relative to untreated control. A digest of the protocol:
as §2

The target in experiment [6] is Serine/threonine-protein kinase N2 (Homo sapiens) (UniProt Q16513). The experiment in a line: Inhibition of PRK2 assessed as residual enzyme activity at 10 uM relative to untreated control. Summed up: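 Tris/HCl pH 7.5, EGTA, 2-mercaptoethanol buffer, 30 min, 21 °C, compound at 10 µM. Radioactive phosphate measured on P81 filters. Residual activity as % of uninhibited incubations, duplicates.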

Experiment [7] concerns the target Myosin light chain kinase, smooth muscle (Homo sapiens) (UniProt Q15746). The experiment in a line: Inhibition of smMLCK assessed as residual enzyme activity at 10 uM relative to untreated control.
The nature of experiment [8]: Inhibition of CK1 assessed as residual enzyme activity at 10 uM relative to untreated control.
Experiment [9] concerns ERK2 (Mus musculus). The experiment in a line: Inhibition of ERK2 assessed as residual enzyme activity at 10 uM relative to untreated control.
Experiment [10] deals with Calcium/calmodulin-dependent protein kinase kinase 1 (Homo sapiens) (UniProt Q8N5S9). The experiment in a line: Inhibition of CAMKKalpha assessed as residual enzyme activity at 10 uM relative to untreated control.
In experiment [11] the target is T2, 3-phosphoinositide-dependent protein kinase 1 (Homo sapiens) (UniProt O15530).
T2 sequence (whole entry): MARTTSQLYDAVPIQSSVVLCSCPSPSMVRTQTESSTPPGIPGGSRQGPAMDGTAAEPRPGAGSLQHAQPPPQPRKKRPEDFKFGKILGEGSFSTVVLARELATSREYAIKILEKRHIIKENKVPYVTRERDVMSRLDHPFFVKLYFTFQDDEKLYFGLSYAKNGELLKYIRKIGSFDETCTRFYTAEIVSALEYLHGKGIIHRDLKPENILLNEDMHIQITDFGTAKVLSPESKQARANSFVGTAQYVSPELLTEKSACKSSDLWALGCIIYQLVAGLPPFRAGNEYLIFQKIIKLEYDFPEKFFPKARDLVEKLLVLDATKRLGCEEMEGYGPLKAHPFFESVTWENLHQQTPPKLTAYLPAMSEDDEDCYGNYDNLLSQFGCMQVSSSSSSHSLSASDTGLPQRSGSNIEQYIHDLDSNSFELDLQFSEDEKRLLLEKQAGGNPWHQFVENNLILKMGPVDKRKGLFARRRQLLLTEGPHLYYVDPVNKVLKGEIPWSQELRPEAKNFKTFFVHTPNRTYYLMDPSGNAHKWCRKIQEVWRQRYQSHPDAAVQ
The experiment in a line: Inhibition of PDK1 assessed as residual enzyme activity at 10 uM relative to untreated control. A digest of the protocol:
as §1

The target of experiment [12] is MAP kinase-activated protein kinase 2 (Homo sapiens) (UniProt P49137). The experiment in a line: Inhibition of MAPKAPK2 assessed as residual enzyme activity at 10 uM relative to untreated control. Summed up:
as §1

The target in experiment [13] is Maternal embryonic leucine zipper kinase (Homo sapiens) (UniProt Q14680). The experiment in a line: Inhibition of MELK assessed as residual enzyme activity at 10 uM relative to untreated control. Summed up:
(§3)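 Assayed with [γ-33P]ATP at 50 µM and 10 mM Mg acetate in 50 mM Tris/HCl pH 7.5, 0.1 mM EGTA, 0.1% 2-mercaptoethanol, 30 min, 21 °C. Phosphoric acid stop, P81 filter capture. ERK2 and Lck are mouse; AMPK is rat. 10 µM compound; % activity remaining relative to control without inhibitor, duplicates.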

Experiment [14] has as its target Serine/threonine-protein kinase Nek6 (Homo sapiens) (UniProt Q9HC98). As to the kind of experiment: Inhibition of NEK6 assessed as residual enzyme activity at 10 uM relative to untreated control. Summed up: as §3
In experiment [15] the target is SRSF protein kinase 1 (Homo sapiens) (UniProt Q96SB4). As to the kind of experiment: Inhibition of SRPK1 assessed as residual enzyme activity at 10 uM relative to untreated control.
Experiment [16] addresses Ribosomal protein S6 kinase alpha-5 (Homo sapiens) (UniProt O75582). As to the kind of experiment: Inhibition of MSK1 assessed as residual enzyme activity at 10 uM relative to untreated control.
Experiment [17] concerns ROCK2 (Rattus norvegicus). As to the kind of experiment: Inhibition of ROCK2 assessed as residual enzyme activity at 10 uM relative to untreated control.
The target of experiment [18] is Proto-oncogene tyrosine-protein kinase Src (Homo sapiens) (UniProt P12931). The experiment in a line: Inhibition of Src assessed as residual enzyme activity at 10 uM relative to untreated control.
Sequence of Proto-oncogene tyrosine-protein kinase Src (Homo sapiens) (P12931 2-536 limits assumed): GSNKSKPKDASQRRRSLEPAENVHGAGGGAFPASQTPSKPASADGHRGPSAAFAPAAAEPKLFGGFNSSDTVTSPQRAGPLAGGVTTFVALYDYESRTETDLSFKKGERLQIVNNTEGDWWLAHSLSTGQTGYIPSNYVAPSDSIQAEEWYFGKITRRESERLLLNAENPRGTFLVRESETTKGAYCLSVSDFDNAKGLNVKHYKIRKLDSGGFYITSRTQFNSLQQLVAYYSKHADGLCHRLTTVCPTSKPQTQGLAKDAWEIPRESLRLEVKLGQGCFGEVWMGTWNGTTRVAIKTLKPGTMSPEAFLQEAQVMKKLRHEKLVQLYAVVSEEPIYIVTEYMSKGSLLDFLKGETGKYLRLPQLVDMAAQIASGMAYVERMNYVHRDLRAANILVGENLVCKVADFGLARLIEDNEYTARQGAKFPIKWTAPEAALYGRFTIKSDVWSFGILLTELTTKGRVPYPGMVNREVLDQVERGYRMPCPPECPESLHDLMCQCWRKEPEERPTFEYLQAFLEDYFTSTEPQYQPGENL

Sequence of Ribosomal protein S6 kinase alpha-5 (Homo sapiens) (O75582 whole entry, looked up): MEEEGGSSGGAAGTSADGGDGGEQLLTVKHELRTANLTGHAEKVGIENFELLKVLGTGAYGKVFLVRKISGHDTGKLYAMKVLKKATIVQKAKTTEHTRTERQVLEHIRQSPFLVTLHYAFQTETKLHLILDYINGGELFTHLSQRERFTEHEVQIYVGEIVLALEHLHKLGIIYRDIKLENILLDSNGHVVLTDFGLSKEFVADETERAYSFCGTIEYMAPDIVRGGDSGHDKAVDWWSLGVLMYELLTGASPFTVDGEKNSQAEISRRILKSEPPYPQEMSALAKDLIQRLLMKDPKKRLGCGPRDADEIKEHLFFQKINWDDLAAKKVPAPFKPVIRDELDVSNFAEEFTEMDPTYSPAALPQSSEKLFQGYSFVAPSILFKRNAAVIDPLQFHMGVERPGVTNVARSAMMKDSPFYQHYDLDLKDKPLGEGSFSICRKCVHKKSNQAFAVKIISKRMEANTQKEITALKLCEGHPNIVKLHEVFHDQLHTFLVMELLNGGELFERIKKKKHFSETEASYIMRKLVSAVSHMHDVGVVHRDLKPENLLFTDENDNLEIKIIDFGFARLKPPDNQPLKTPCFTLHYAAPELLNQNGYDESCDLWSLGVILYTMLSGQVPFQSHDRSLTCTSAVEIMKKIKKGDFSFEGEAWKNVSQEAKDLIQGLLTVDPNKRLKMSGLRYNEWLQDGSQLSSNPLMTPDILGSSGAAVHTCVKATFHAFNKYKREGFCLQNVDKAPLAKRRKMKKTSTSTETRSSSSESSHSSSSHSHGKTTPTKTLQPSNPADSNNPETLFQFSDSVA
Sequence of Protein kinase C zeta type (Homo sapiens) (Q05513 whole entry, looked up): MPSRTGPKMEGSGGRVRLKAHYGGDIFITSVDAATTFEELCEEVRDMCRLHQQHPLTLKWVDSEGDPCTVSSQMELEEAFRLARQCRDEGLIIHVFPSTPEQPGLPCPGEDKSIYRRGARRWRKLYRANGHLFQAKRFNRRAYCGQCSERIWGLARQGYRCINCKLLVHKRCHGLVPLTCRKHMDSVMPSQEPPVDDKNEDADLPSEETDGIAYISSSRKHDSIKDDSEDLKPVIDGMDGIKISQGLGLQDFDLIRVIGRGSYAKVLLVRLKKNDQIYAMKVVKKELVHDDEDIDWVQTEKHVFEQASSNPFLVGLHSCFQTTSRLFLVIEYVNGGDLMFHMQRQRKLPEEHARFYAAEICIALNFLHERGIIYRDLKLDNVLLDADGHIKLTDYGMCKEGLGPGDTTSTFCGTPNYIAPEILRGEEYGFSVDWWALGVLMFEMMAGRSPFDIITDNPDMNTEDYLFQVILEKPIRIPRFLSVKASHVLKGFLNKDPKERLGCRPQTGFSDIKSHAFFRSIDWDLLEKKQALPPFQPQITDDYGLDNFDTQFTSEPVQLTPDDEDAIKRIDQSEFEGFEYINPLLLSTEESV
Sequence of Serine/threonine-protein kinase N2 (Homo sapiens) (Q16513 whole entry, looked up): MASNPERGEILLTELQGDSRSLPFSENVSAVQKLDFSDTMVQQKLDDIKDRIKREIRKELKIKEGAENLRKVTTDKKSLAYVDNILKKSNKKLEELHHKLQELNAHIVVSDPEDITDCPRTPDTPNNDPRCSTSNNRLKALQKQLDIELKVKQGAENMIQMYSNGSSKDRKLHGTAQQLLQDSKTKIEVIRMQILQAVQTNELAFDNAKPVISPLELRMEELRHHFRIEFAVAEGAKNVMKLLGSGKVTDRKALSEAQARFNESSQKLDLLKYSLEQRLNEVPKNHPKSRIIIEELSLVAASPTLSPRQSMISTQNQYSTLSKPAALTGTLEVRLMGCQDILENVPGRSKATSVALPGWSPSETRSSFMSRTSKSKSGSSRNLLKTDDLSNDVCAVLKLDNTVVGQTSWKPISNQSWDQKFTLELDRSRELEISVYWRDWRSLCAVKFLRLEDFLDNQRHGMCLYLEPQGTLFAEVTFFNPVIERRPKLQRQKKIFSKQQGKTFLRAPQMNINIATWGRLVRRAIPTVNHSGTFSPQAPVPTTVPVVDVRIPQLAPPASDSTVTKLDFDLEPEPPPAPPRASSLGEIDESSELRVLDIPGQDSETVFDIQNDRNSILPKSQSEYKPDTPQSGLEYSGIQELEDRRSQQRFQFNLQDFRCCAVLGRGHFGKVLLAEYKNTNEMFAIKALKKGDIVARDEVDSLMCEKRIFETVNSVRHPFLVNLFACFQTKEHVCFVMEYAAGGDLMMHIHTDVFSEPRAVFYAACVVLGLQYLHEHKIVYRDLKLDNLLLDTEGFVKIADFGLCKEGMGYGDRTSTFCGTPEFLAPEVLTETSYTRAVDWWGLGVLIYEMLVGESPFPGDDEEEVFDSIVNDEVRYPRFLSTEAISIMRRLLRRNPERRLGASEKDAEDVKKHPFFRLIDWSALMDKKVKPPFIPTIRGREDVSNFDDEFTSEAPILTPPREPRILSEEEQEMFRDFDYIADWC
Sequence of SRSF protein kinase 1 (Homo sapiens) (Q96SB4 whole entry): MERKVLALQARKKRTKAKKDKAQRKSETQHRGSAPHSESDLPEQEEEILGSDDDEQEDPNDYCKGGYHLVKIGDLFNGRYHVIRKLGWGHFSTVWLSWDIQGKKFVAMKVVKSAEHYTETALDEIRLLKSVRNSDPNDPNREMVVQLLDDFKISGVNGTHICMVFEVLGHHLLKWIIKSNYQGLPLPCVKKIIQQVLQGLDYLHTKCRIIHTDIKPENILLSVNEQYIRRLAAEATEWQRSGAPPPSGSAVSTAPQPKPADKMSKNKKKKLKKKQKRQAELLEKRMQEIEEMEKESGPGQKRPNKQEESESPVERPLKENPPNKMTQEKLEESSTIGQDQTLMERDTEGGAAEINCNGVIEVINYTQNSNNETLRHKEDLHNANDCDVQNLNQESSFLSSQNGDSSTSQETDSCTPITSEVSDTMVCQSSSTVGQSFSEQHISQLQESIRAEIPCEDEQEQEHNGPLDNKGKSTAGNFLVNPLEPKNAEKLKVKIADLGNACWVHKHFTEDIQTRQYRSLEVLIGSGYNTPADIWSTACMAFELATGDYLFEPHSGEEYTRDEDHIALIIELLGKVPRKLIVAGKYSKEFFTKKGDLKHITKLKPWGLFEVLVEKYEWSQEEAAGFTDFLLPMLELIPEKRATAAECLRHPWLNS
Sequence of Mitogen-activated protein kinase 3 (Homo sapiens) (P27361 whole entry): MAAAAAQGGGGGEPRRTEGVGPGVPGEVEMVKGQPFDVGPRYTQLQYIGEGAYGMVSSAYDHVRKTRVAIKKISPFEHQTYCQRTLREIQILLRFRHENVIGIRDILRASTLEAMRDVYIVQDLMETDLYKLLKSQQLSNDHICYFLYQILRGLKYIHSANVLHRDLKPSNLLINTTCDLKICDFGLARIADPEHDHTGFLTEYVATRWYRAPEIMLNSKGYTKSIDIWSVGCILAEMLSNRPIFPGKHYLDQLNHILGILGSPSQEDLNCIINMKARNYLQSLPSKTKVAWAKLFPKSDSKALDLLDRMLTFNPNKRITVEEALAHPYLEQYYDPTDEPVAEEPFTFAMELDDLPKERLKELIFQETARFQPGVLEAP
Sequence of Serine/threonine-protein kinase Nek6 (Homo sapiens) (Q9HC98 whole entry): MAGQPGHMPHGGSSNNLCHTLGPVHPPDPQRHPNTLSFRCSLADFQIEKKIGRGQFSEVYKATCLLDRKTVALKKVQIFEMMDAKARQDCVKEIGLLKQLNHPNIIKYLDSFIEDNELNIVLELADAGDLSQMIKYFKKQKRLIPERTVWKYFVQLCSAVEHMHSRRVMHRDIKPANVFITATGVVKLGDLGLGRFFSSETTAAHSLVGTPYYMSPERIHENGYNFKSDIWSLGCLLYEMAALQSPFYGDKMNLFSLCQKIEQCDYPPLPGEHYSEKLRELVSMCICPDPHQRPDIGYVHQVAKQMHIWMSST
Sequence of Serine/threonine-protein kinase PAK 6 (Homo sapiens) (Q9NQU5 whole entry, looked up): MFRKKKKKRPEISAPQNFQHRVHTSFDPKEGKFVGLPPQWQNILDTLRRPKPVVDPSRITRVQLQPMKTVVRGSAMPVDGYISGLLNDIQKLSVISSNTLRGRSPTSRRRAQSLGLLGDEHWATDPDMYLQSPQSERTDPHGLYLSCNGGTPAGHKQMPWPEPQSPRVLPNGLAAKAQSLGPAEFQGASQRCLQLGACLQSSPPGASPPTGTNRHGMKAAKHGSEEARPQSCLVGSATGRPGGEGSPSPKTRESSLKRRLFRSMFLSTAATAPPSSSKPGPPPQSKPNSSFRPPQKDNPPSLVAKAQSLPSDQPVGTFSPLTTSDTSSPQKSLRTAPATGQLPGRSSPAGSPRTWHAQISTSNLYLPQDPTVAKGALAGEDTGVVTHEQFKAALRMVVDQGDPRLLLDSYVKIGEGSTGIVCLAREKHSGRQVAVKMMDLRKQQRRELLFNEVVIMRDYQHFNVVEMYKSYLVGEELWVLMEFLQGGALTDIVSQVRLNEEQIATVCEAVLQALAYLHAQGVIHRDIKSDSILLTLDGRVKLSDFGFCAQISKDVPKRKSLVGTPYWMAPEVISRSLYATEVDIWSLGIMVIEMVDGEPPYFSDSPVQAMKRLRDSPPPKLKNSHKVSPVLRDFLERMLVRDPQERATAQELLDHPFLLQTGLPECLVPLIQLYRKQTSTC

With `c1ccc2c(c1)[nH]c1c2ccc2cc[nH]c21`, the Activity in experiment [1] was found to be 111%; in experiment [2], 91%; in experiment [3], 92%; in experiment [4], 108%; in experiment [5] it was 91%; in experiment [6] it was 95%. The Activity in experiment [7] amounted to 86%; in [8], 107%; in experiment [9] it was 94%; in [10], 76%; in experiment [11] it was 86%; in experiment [12], 118%. In addition, the Activity turned out to be 93% in [13]; 90% in [14]; 90% in experiment [15]; 90% in [16]; 86% in [17]; 98% in [18].
Regarding `O=Cc1c[nH]c2c1ccc1c3ccccc3[nH]c12`, the Activity was 74% in experiment [1]; 83% in [2]; 94% in experiment [3]; 87% in [4]; 62% in [5]; 31% in [6]. Moreover, the Activity in experiment [7] is 60%; in [10], 42%; in [12], 84%; in [13], 61%; in [14], 78%; in [15], 84%. Further, the Activity in experiment [16] was 71%; in experiment [18] it was 85%.
For the compound `O=Cc1c[nH]c2ccc3c4ccccc4[nH]c3c12`, the Activity in experiment [1] turned out to be 109%; in experiment [2], 91%; in experiment [3], 99%; in experiment [4] it was 95%; in [5] it was 98%; in experiment [6], 101%. For the same compound, the Activity in [7] stood at 91%; in experiment [8] it was 113%; in experiment [9], 94%; in experiment [10] it was 90%; in experiment [11], 85%; in [12], 95%. In addition, the Activity in [13] was found to be 89%; in experiment [14], 86%; in experiment [15] it was 93%; in experiment [16], 84%; in [17], 86%; in experiment [18] it was 99%.
As for `c1ccc2c(c1)[nH]c1c3cc[nH]c3ccc21`, the Activity came to 111% in experiment [1]; 87% in [2]; 91% in [3]; 97% in [4]; 96% in experiment [5]; 84% in [6]. In addition, the Activity in experiment [7] came to 82%; in [8], 99%; in experiment [9], 100%; in [10], 92%; in experiment [11], 82%; in [12], 95%. In addition, the Activity in experiment [13] came out at 82%; in experiment [14], 71%; in [15], 94%; in [16], 94%; in experiment [17] it was 89%; in experiment [18], 102%.

For the origin of these results see ChEMBL document CHEMBL1154186, “Synthesis, kinase inhibitory potencies, and in vitro antiproliferative evaluation of new Pim kinase inhibitors” (J Med Chem, 2009).
